# Measured values of several laboratories.
# Protocols differ between the studies behind these lines.
# Target: Tyrosine-protein kinase receptor Tie-1 (TIE1, Homo sapiens, UniProt P35590)
SMILES,observed,technique,concentration,remaining binding [%]
COc1cnc(Nc2cccc(S(N)(=O)=O)c2)nc1N1CCN(c2ccccc2)C(=O)C1,binding,competition with immobilised ligand,1 µM,100
CCS(=O)(=O)c1cc2cc(C[C@](O)(CC(C)(C)c3ccc(F)cc3C(N)=O)C(F)(F)F)[nH]c2cn1,cell-free assay,competition with immobilised ligand,1 µM,100
COc1ncc2cc3ccccc3nc2c1C#N,cell-free assay,competition with immobilised ligand,5 µM,100
CCCCN(CCCC)C(=O)CN1C[C@@H](c2cc(OC)c3c(c2)OCO3)[C@H](C(=O)O)[C@H]1CC(C)(C)CCC,cell-free assay,competition with immobilised ligand,1 µM,94.7
c1cnn2ncc(-c3ccnc(N4CCC45COC5)n3)c2c1,binding,,1 µM,100
CNCc1ccccc1-c1csc([C@H](C)Nc2nc(C)nc3cc(OC)c(OC)cc23)c1,cell-free assay,competition with immobilised ligand,1 µM,100
Cc1cnn2ncc(-c3ccnc(N(C)C)n3)c2c1,binding,,1 µM,98
C=CC(=O)N1CCC(C(=O)NCC(=O)N2CCN(c3nc(-c4cnc(N)nc4C(F)F)nc(N4CCOCC4)n3)CC2)CC1,binding,competition with immobilised ligand,1 µM,100
CNC(=O)[C@@H]1CC[C@@H](n2c(-c3ccc4cnccc4c3)nc3ccc(C(=O)NCc4cccc(C(N)=O)c4)cc32)C1,binding,competition with immobilised ligand,1 µM,85
O=C(c1ccc(Nc2ncc(Cl)c(-c3ccc(Cl)s3)n2)cc1)N1CCC(N2CCCC2)CC1,binding,competition with immobilised ligand,1 µM,18
CCN1CCN(Cc2ccc(C(=O)Nc3ccc(C)c(Oc4ccc5c(c4)CC(=O)N5)c3)cc2C(F)(F)F)CC1,binding,competition with immobilised ligand,1 µM,79
CNC(=O)c1ccc(Nc2ncc(C(F)(F)F)c(NCc3nccnc3N(C)S(C)(=O)=O)n2)cc1,cell-free assay,competition with immobilised ligand,0.1 µM,47
c1cncc(-c2cccc(Nc3nccc(NC4CCCCC4)n3)c2)c1,binding,competition with immobilised ligand,10 µM,17
COc1ccnn2ncc(-c3ccnc(N(C)C)n3)c12,binding,,1 µM,81
CS(=O)(=O)NCC[C@H](NC(=O)c1cncc2c1cnn2-c1ccc(F)cc1)c1ccnc(S(C)(=O)=O)c1,cell-free assay,competition with immobilised ligand,1 µM,100
CN(c1nccc(-c2cnn3ncccc23)n1)C1CC1,binding,,1 µM,100
O=C(Nc1c[nH]nc1C(=O)NC1CCNCC1)c1cc(F)cc(F)c1,binding,competition with immobilised ligand,1 µM,100
N[C@H]1CCN(c2nccc(-c3cnn4ncccc34)n2)C1,binding,,1 µM,100
Cc1cnc(Nc2ccc(C(=O)N3CCC(N4CCCC4)CC3)cc2)nc1-c1cc2ccccc2s1,binding,competition with immobilised ligand,1 µM,10
CS(=O)(=O)N1CCCC(NC(=O)[C@H](CCC2CCCCC2)NC(=O)c2ccc(CNC(=O)c3cnc4ccccn34)cc2)C1 (stereo partly shown),cell-free assay,competition with immobilised ligand,0.1 µM,100
C[C@@H]1CCN(c2nccc(-c3cnn4ncccc34)n2)C1,binding,,1 µM,100
O=C(NCCCN1CCOCC1)c1ccc(Nc2ncc(Cl)c(-c3ccc(Cl)s3)n2)cc1,binding,competition with immobilised ligand,1 µM,44
